Test: Interaction with DPPH
Procedure, shortened: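 DPPH 0.1 mM in absolute ethanol mixed with an equal volume of test compound in ethanol (0.1 mM); ethanol-only control. Kept at room temperature; absorbance at 517 nm recorded after 20 and 60 min. At least triplicate.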

Row | Compound | DPPH (0.1 mmol/L) 20min
1 | CC(Cc1ccc(O)c(O)c1)C(C)Cc1ccc(O)c(O)c1 (centres unmarked) [NDGA, nor-dihydroguaeretic acid] | 94%
2 | CC(=O)Oc1ccccc1C(=O)O [ASA, Acetyl salicylic acid] | 80.5%
